Measured values as given in ChEMBL document CHEMBL2057101, “Fluorocyclines. 2. Optimization of the C-9 side-chain for antibacterial activity and oral efficacy” (J Med Chem, 2012).
Converted amounts (≈) assume the structure as drawn.

Legend:
Assay type in all cases: functional
Staphylococcus aureus [1] = test: Antibacterial activity against tetracycline-susceptible Staphylococcus aureus ATCC 13709 Smith isolate SA100
How it was run: (§1)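 Broth microdilution MIC following CLSI methods in cation-adjusted Mueller Hinton broth, prepared fresh and held at 4 °C before testing. Defibrinated horse blood added to the medium where appropriate. Runs accepted when quality control ranges for comparator antibiotics and ATCC QC strains were met.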

Klebsiella pneumoniae = test: Antibacterial activity against Klebsiella pneumoniae ATCC 13883
How it was run: (§2)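 MIC by broth microdilution in liquid medium per CLSI, in cation-adjusted Mueller Hinton broth made fresh and held at 4 °C before testing. Horse blood (defibrinated) added to the medium where appropriate. Runs were accepted only when the comparator antibiotics and ATCC QC strains fell within their recommended ranges.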

Staphylococcus aureus [2] = test: Antibacterial activity against tetracycline-resistant Staphylococcus aureus isolate SA161 expressing TetM gene; how it was run: as §1
Streptococcus pneumoniae [3] = test: Antibacterial activity against Streptococcus pneumoniae ATCC 49619 isolate 106; how it was run: as §2
Streptococcus pneumoniae [4] = test: Antibacterial activity against tetracycline-resistant Streptococcus pneumoniae isolate 160 expressing tetM gene
Escherichia coli [5] = test: Antibacterial activity against Escherichia coli ATCC 25922 isolate 107; how it was run: as §2
Escherichia coli [6] = test: Antibacterial activity against Escherichia coli isolate EC155 expressing tetA gene; how it was run: as §2
Staphylococcus aureus [7] = test: Antibacterial activity against tetracycline-resistant Staphylococcus aureus isolate SA158 expressing TetK gene

| SMILES | MIC (Staphylococcus aureus [1]) | MIC (Klebsiella pneumoniae) | MIC (Staphylococcus aureus [2]) | MIC (Streptococcus pneumoniae [3]) | MIC (Streptococcus pneumoniae [4]) | MIC (Escherichia coli [5]) | MIC (Escherichia coli [6]) | MIC (Staphylococcus aureus [7]) |
| --- | --- | --- | --- | --- | --- | --- | --- | --- |
| CN(C)[C@@H]1C(O)=C(C(N)=O)C(=O)[C@@]2(O)C(O)=C3C(=O)c4c(O)c(NS(=O)(=O)c5ccccc5)cc(F)c4C[C@H]3C[C@@H]12 | 0.5 mg/L (≈ 0.851 µM) | > 32 mg/L | 1 mg/L (≈ 1.7 µM) | 0.25 mg/L (≈ 0.425 µM) | 0.25 mg/L (≈ 0.425 µM) | 32 mg/L (≈ 54.5 µM) | > 32 mg/L | 0.5 mg/L (≈ 0.851 µM) |
| CN(C)[C@@H]1C(O)=C(C(N)=O)C(=O)[C@@]2(O)C(O)=C3C(=O)c4c(O)c(NS(=O)(=O)c5cccs5)cc(F)c4C[C@H]3C[C@@H]12 | 0.5 mg/L (≈ 0.842 µM) | > 32 mg/L | 1 mg/L (≈ 1.68 µM) | 0.25 mg/L (≈ 0.421 µM) | 1 mg/L (≈ 1.68 µM) | > 32 mg/L | > 32 mg/L | 0.5 mg/L (≈ 0.842 µM) |
| CN(C)[C@@H]1C(O)=C(C(N)=O)C(=O)[C@@]2(O)C(O)=C3C(=O)c4c(O)c(Nc5ccncn5)cc(F)c4C[C@H]3C[C@@H]12 | 0.25 mg/L (≈ 0.476 µM) | 8 mg/L (≈ 15.2 µM) | 2 mg/L (≈ 3.81 µM) | 0.063 mg/L (≈ 0.12 µM) | 0.5 mg/L (≈ 0.951 µM) | 2 mg/L (≈ 3.81 µM) | > 32 mg/L | 2 mg/L (≈ 3.81 µM) |
| CN(C)[C@@H]1C(O)=C(C(N)=O)C(=O)[C@@]2(O)C(O)=C3C(=O)c4c(O)c(NCCNC(C)(C)C)cc(F)c4C[C@H]3C[C@@H]12 | 1 mg/L (≈ 1.83 µM) | 8 mg/L (≈ 14.6 µM) | 4 mg/L (≈ 7.32 µM) | 0.125 mg/L (≈ 0.229 µM) | 0.25 mg/L (≈ 0.457 µM) | 2 mg/L (≈ 3.66 µM) | 16 mg/L (≈ 29.3 µM) | 1 mg/L (≈ 1.83 µM) |
| CN(C)[C@@H]1C(O)=C(C(N)=O)C(=O)[C@@]2(O)C(O)=C3C(=O)c4c(O)c(N)cc(F)c4C[C@H]3C[C@@H]12 | 0.25 mg/L (≈ 0.559 µM) | 4 mg/L (≈ 8.94 µM) | 2 mg/L (≈ 4.47 µM) | 0.25 mg/L (≈ 0.559 µM) | 4 mg/L (≈ 8.94 µM) | 2 mg/L (≈ 4.47 µM) | 32 mg/L (≈ 71.5 µM) | 2 mg/L (≈ 4.47 µM) |
| CN(C)[C@@H]1C(O)=C(C(N)=O)C(=O)[C@@]2(O)C(O)=C3C(=O)c4c(O)c(NC(=O)c5ccccc5)cc(F)c4C[C@H]3C[C@@H]12 | 0.25 mg/L (≈ 0.453 µM) | > 32 mg/L | 0.25 mg/L (≈ 0.453 µM) | 16 mg/L (≈ 29 µM) | 16 mg/L (≈ 29 µM) | > 32 mg/L | > 32 mg/L | 0.5 mg/L (≈ 0.907 µM) |
| CN(C)[C@@H]1C(O)=C(C(N)=O)C(=O)[C@@]2(O)C(O)=C3C(=O)c4c(O)c(NC(=O)c5cccc(C(F)(F)F)c5)cc(F)c4C[C@H]3C[C@@H]12 | 0.25 mg/L (≈ 0.404 µM) | > 32 mg/L | 0.5 mg/L (≈ 0.807 µM) | > 32 mg/L | > 32 mg/L | > 32 mg/L | > 32 mg/L | 0.13 mg/L (≈ 0.21 µM) |
| COc1cccc(C(=O)Nc2cc(F)c3c(c2O)C(=O)C2=C(O)[C@]4(O)C(=O)C(C(N)=O)=C(O)[C@@H](N(C)C)[C@@H]4C[C@@H]2C3)c1 | 0.13 mg/L (≈ 0.224 µM) | > 32 mg/L | 0.25 mg/L (≈ 0.43 µM) | > 32 mg/L | > 32 mg/L | > 32 mg/L | > 32 mg/L | 0.13 mg/L (≈ 0.224 µM) |
| CN(C)c1ccccc1C(=O)Nc1cc(F)c2c(c1O)C(=O)C1=C(O)[C@]3(O)C(=O)C(C(N)=O)=C(O)[C@@H](N(C)C)[C@@H]3C[C@@H]1C2 | 0.13 mg/L (≈ 0.219 µM) | > 32 mg/L | 0.13 mg/L (≈ 0.219 µM) | 32 mg/L (≈ 53.8 µM) | > 32 mg/L | > 32 mg/L | > 32 mg/L | 0.063 mg/L (≈ 0.106 µM) |
| CN(C)c1cccc(C(=O)Nc2cc(F)c3c(c2O)C(=O)C2=C(O)[C@]4(O)C(=O)C(C(N)=O)=C(O)[C@@H](N(C)C)[C@@H]4C[C@@H]2C3)c1 | 0.13 mg/L (≈ 0.219 µM) | > 32 mg/L | 0.13 mg/L (≈ 0.219 µM) | > 32 mg/L | > 32 mg/L | > 32 mg/L | > 32 mg/L | 0.13 mg/L (≈ 0.219 µM) |
| CN(C)c1ccc(C(=O)Nc2cc(F)c3c(c2O)C(=O)C2=C(O)[C@]4(O)C(=O)C(C(N)=O)=C(O)[C@@H](N(C)C)[C@@H]4C[C@@H]2C3)cc1 | 0.063 mg/L (≈ 0.106 µM) | > 32 mg/L | 0.063 mg/L (≈ 0.106 µM) | 2 mg/L (≈ 3.36 µM) | 8 mg/L (≈ 13.5 µM) | > 32 mg/L | > 32 mg/L | 0.063 mg/L (≈ 0.106 µM) |
| CN(C)[C@@H]1C(O)=C(C(N)=O)C(=O)[C@@]2(O)C(O)=C3C(=O)c4c(O)c(NC(=O)c5cccs5)cc(F)c4C[C@H]3C[C@@H]12 | 0.13 mg/L (≈ 0.233 µM) | > 32 mg/L | 0.25 mg/L (≈ 0.448 µM) | 16 mg/L (≈ 28.7 µM) | 16 mg/L (≈ 28.7 µM) | > 32 mg/L | > 32 mg/L | 0.5 mg/L (≈ 0.897 µM) |
| CN(C)[C@@H]1C(O)=C(C(N)=O)C(=O)[C@@]2(O)C(O)=C3C(=O)c4c(O)c(NC(=O)c5cccnc5)cc(F)c4C[C@H]3C[C@@H]12 | 2 mg/L (≈ 3.62 µM) | > 32 mg/L | 4 mg/L (≈ 7.24 µM) | 1 mg/L (≈ 1.81 µM) | 2 mg/L (≈ 3.62 µM) | > 32 mg/L | > 32 mg/L | 16 mg/L (≈ 29 µM) |
| CN(C)[C@@H]1C(O)=C(C(N)=O)C(=O)[C@@]2(O)C(O)=C3C(=O)c4c(O)c(NC(=O)[C@H]5CCCN5)cc(F)c4C[C@H]3C[C@@H]12 | 2 mg/L (≈ 3.67 µM) | 8 mg/L (≈ 14.7 µM) | 2 mg/L (≈ 3.67 µM) | 0.13 mg/L (≈ 0.239 µM) | 0.5 mg/L (≈ 0.918 µM) | 4 mg/L (≈ 7.35 µM) | 32 mg/L (≈ 58.8 µM) | 4 mg/L (≈ 7.35 µM) |
